# NR2E3 ag-1 = activates human NR2E3 receptor; Q9Y5X4; CHO-S Gal4-NCOR/VP16-NR2E3 two-hybrid, luciferase; inhibition of corepressor binding, % at 3.98 µM; actives 0.35% (n = 360,000);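 active = inhibition above the mean of all tested compounds plus 3 SD, cut at about 70% in these data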;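 note: 0% = DMSO with NR2E3 transfected cells and 100% = cells lacking NR2E3 construct; higher means lower luciferase signal from less NR2E3 corepressor binding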
# Target sequence (Q9Y5X4 whole entry, looked up, the tested form may be a part): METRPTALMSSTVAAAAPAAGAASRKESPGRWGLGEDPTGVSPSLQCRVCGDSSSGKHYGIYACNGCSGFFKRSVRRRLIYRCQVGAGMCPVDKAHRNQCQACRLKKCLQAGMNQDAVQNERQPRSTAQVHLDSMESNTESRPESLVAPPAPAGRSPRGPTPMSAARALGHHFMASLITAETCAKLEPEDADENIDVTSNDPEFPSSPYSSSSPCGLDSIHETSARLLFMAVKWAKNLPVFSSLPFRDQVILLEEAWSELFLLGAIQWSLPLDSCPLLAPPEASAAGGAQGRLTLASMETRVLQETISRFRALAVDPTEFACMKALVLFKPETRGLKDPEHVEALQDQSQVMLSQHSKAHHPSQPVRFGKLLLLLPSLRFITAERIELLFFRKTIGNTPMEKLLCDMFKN
# T cell HTS = modulates CD8 T cell binding to vesicles | response (vesicle binding), % at 7 µM | 2C CD8+ T cell-vesicle binding, flow cytometry; hits give low values | AID 2052 | actives 0.068% (n = 330,000);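 active = response, share of CD8 T cells binding vesicles, and their 90th percentile fluorescence all below set limits, cut at about 80% in these data, passing the limit was not always enough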;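 note: values below 100% mean blocked vesicle binding to the CD8+ T cells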
#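 incubation = binding step 1.5 h, 37 °C, antibody labelling 20 min, ice | test system = 2C mouse CD8+ T cells | read-out basis = percent CD8+ FL2 mean versus row control | controls = Peptide-free naked vesicles (low) and QL9 vesicles with 0.7% DMSO vehicle (high) | detection = flow cytometry of vesicle-bound cells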
# FXN GAA850 act = activators of GAA850 frataxin (FXN) promoter | AID 540364 | actives 0.56% (n = 360,000) | activation, % at 6 µM | HEK293 lucGAA850 FXN promoter luciferase reporter, 24 h; percent of 10 µM SAHA response;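 active = activation above the average of all compounds screened plus 3 SD, cutoff fixed separately per campaign, cut at about 7.5% in these data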;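 note: 0% = DMSO wells and 100% = 10 µM SAHA wells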
# Myeloid diff MLP = myeloid differentiation induction. ER-HoxA9 myeloid progenitors, lysozyme-GFP differentiation, flow cytometry. calls only at 10 µM. actives 1% (n = 360,000). AID 624256;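 active = normalized GFP-positive differentiation at or above the plate's own cutoff, the solvent-only control mean plus 3 SD; inconclusive = no clear call, values can overlap the other calls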;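 note: cells exposed to compound for four days before flow analysis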
# NR2E3 ag-2 = agonists of human nuclear receptor NR2E3. Q9Y5X4. GST-NR2E3/biotin-RetCOR TR-FRET, 1536-well. inhibition of corepressor binding, % at 4.78 µM. actives 0.12% (n = 320,000). AID 2300;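 active = percent inhibition above the cutoff of mean plus 3 SD of all tested compounds, set per screening campaign, cut at about 20% in these data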;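 note: 0% = DMSO wells and 100% = biotin wells as full block of FRET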
#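 system = GST-tagged NR2E3 plus biotinylated RetCOR corepressor | input = 1.35 nM GST-NR2E3 | also added = 7 nM biotin-RetCOR | schedule = 5 h incubation at 4 °C | measured by = TR-FRET with europium anti-GST and streptavidin-D2, 340 nm excitation | read-out = percent loss of FRET ratio relative to control wells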
# NR2E3 ag confirm-1 = confirmation of human NR2E3 nuclear receptor agonists; shares compounds with NR2E3 ag-2; cell-free NR2E3 corepressor release, TR-FRET, 5 h; activation (reported as inhibition), % at 3.98 µM; actives 39% (n = 360); AID 2379; in the data active = activation above about 20%
# PPARg-NCOR2 ag = releases PPARgamma from NCOR2 in NR2E3 counter-screen. shares compounds with NR2E3 ag-2. TR-FRET PPARg-NCOR2 coregulator interaction, biochemical. inhibition, % at 3.98 µM. actives 45% (n = 360). AID 504787; in the data active = inhibition above about 20%;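 note: 0% = DMSO vehicle and 100% = wells without protein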
# GAA30 FXN cntr = activates GAA30 frataxin promoter, counter-screen for GAA850 activators; AID 588350; activation, % at 6 µM; actives 66% (n = 1,900); HEK293 lucGAA30 FXN promoter luciferase, 24 h; DMSO = 0%, 5 µM ipriflavone = 100%; shares compounds with FXN GAA850 act;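 active = mean activation above the mean of solvent-only control wells plus 3 SD, cut at about 22% in these data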;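 note: counterscreen of GAA850 promoter hits where activity marks nonselective or luminescence artifacts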
# FXN GAA850 conf = GAA850 FXN promoter activation confirmation | shares compounds with FXN GAA850 act | HEK293 lucGAA850 FXN promoter luciferase reporter, 24 h; 100% = activation by SAHA | activation, % at 6 µM | actives 86% (n = 1,900) | AID 588351;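 active = mean activation above a set limit taken from the primary screen, cut at about 8% in these data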;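 note: 0% = DMSO wells and 100% = 10 µM SAHA wells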
# NR2E3 ag confirm-2 = confirmation of human NR2E3 agonists; shares compounds with NR2E3 ag-1; inhibition, % at 3.98 µM; actives 51% (n = 2,300); CHO-S mammalian two-hybrid NR2E3-NCOR, luciferase luminescence; AID 624378;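 active = average inhibition above a cutoff equal to the mean inhibition of all tested compounds plus one SD, cut at about 70% in these data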;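 note: 0% = DMSO in NR2E3 cells and 100% = DMSO in cells lacking NR2E3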
# VP16 counter = reduces GAL4-VP16 reporter signal in NR2E3 counterscreen. shares compounds with NR2E3 ag-1. CHO-S GAL4-VP16 luciferase reporter, luminescence. inhibition, % at 3.98 µM. actives 29% (n = 2,300). AID 624379;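 active = mean inhibition above a cutoff equal to the average over all tested compounds plus one standard deviation, cut at about 70% in these data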;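 note: luciferase from a UAS reporter driven by GAL4-VP16 transactivation; 0% = DMSO with VP16-transfected cells and 100% = DMSO with cells lacking VP16; higher means less reporter light so more repression of VP16 activity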
# Myeloid diff = promotes myeloid progenitor differentiation | calls only | actives 2% (n = 2,300) | ER-HoxA9 myeloid progenitors, GFP/Mac1 double-positive flow | AID 651706 | shares compounds with Myeloid diff MLP;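 active = share of green or green-and-red cells above 9 and 9% in run 1 or 4 and 3% in run 2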
# GFP autofluor = counter-screen for myeloid differentiation promoters: compound fluorescence; shares compounds with Myeloid diff MLP; ER-HoxA9 myeloid progenitors, no estrogen, GFP autofluorescence flow cytometry; vehicle wells 0%, positive control 100%; fluorescence response, % (test concentration not listed); actives 7.4% (n = 2,300); AID 651707;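 active = over 5% cells positive for green fluorescent reporter, or over 2% positive for both it and APC stain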;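 note: range taken on the double positive population between DMSO and positive control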
# An asterisk follows results filed as active; i = inactive; u = inconclusive; x = no result given; + = active, no number. The list is not random: actives were taken first. Their share in the collection is about 2%.
SMILES,NR2E3 ag-1,T cell HTS,FXN GAA850 act,Myeloid diff MLP,NR2E3 ag-2,NR2E3 ag confirm-1,PPARg-NCOR2 ag,others
Cc1cc(OCc2cc(C(=O)N3CCN(C)C(=O)[C@@H]3C)no2)cc(C)c1Cl,47.7,118.1,-1.0,i,-0.7,x,x,NR2E3 ag confirm-2=47.2;VP16 counter=20.0
Cc1sc2ncn(CCn3cnc4sc(C)c(C)c4c3=O)c(=O)c2c1C,55.4,598.5,-2.5,i,3.1,x,x,NR2E3 ag confirm-2=68.0;VP16 counter=52.1
COc1ccc(-c2nn3c(-c4cccc(C)c4)nnc3s2)cc1OC,-21.3,227.6,4.5,i,1.8,x,x,Myeloid diff=i;GFP autofluor=0.0
Cc1cc(-c2ccc(Cl)cc2)c(C#N)c(N)n1,-32.9,372.9,8.2*,i,38.9*,26.3*,25.7*,GAA30 FXN cntr=16.1;FXN GAA850 conf=15.0*
CC(C)OC(=O)CSc1nc(N)c(C#N)cc1C#N,-26.1,306.1,8.4*,i,-0.9,x,x,GAA30 FXN cntr=63.9*;FXN GAA850 conf=28.9*
CC1CCCN(CCCNC(=O)c2ccc3c(c2)N(Cc2cccc(Cl)c2)C(=O)c2ccccc2S3=O)C1 (stereo not given),3.9,x,-4.3,i,x,x,x,Myeloid diff=i;GFP autofluor=1.2
O=C(NCc1cccnc1)c1csc([C@@H]2O[C@H](CO)[C@H](O)[C@H](O)[C@H]2O)n1,26.7,x,1.8,i,x,x,x,
O=C(NNC(=O)C12CC3CC(CC(C3)C1)C2)c1ccccn1,5.8,282.4,10.2*,i,-2.5,x,x,GAA30 FXN cntr=-130.3;FXN GAA850 conf=-37.1
COc1cccc2c1OC[C@@H](CO)[C@H]2N(C)C(=O)Nc1ccc(Cl)cc1Cl,48.5,360.7,-2.2,i,2.5,x,x,NR2E3 ag confirm-2=10.7;VP16 counter=29.7;Myeloid diff=i;GFP autofluor=0.0
CCOC(=O)C1CCN(C(=O)COc2ccc(Cl)cc2Cl)CC1,-0.5,160.8,0.3,i,-4.0,x,x,Myeloid diff=i;GFP autofluor=0.0
CCOC(=O)CCCc1sc(N)nc1-c1[nH]c(=O)[nH]c1C,-15.9,689.3,-1.1,i,47.9*,11.8,-2.6,
COc1ccccc1CNCC(O)(c1ccc(F)cc1)c1ccc(F)cc1,-35.8,265.0,-4.7,i,-6.4,x,x,
c1ccc(-n2ncc3c2ncn2nc(-c4ccco4)nc32)cc1,-96.0,i,4.3,i,47.8*,17.8,58.9*,
CCCCOC(=O)Nc1ccc(N2CCCCC2)cc1,-145.9,340.4,8.1*,i,-2.3,x,x,GAA30 FXN cntr=92.6*;FXN GAA850 conf=30.9*
Cc1ccc(C(=O)C2=C(O)C(=O)N(Cc3ccco3)C2c2cccc(Cl)c2)o1 (stereo not given),3.4,299.0,1.2,i,31.4*,18.4,11.6,
COc1cc2oc(=O)cc(-c3ccc(-c4ccc(C#N)cc4)cc3)c2c(OC)c1OC,-2.1,x,1.7,i,x,x,x,Myeloid diff=i;GFP autofluor=0.0
COc1cc2ccccc2cc1C(=O)Nc1ccccc1Cl,-162.3,175.9,8.2*,i,0.1,x,x,GAA30 FXN cntr=120.6*;FXN GAA850 conf=39.3*
CCCCCCC(=O)N1C/C=C\C(c2ccc(OC)cc2)N(Cc2ccc(F)cc2)C(=O)C1 (stereo not given),60.3,x,2.5,i,-1.8,x,x,NR2E3 ag confirm-2=61.3;VP16 counter=43.1
Cc1onc(-c2c(F)cccc2Cl)c1C(=O)Nc1nnc(C(F)(F)F)s1,91.7*,268.7,0.6,i,22.9*,19.7*,-10.8,NR2E3 ag confirm-2=95.8*;VP16 counter=76.7*
COc1cc(OC)c2c(-c3ccccc3)cc(=O)oc2c1C(CCN1CCCC(C)C1)c1ccc2c(c1)OCO2 (stereo not given),-1.5,214.2,-2.4,i,2.3,x,x,Myeloid diff=i;GFP autofluor=0.0
CCOC(=O)CCc1c(C)n[nH]c1C,14.9,162.1,-0.2,i,-0.5,x,x,
Cc1cc(C)cc(NC(=O)/C=C/c2ccc([N+](=O)[O-])s2)c1,-10.1,313.1,8.7*,u,2.2,x,x,GAA30 FXN cntr=-29.3;FXN GAA850 conf=18.2*
CN(C)CCCN1C(=O)c2cccc3c([N+](=O)[O-])ccc(c23)C1=O,-8.0,830.7,7.7*,u,-4.2,x,x,GAA30 FXN cntr=-23.8;FXN GAA850 conf=12.3*
Cc1c(N2C(=O)c3ccc4c5c(ccc(c35)C2=O)CC4)c(=O)n(-c2ccccc2)n1C,-7.5,241.1,-0.7,i,20.6*,25.6*,13.8,
O=C(c1ccoc1)N1CCC2(CC1)Oc1ccc(Cl)cc1C(=O)C21CC(c2cccnc2)=NO1 (stereo not given),-2.5,560.6,-0.4,i,3.4,x,x,
SMILES,NR2E3 ag-1,T cell HTS,FXN GAA850 act,Myeloid diff MLP,NR2E3 ag-2,NR2E3 ag confirm-1,PPARg-NCOR2 ag,others
N#Cc1c(NC(=O)c2ccc(Br)o2)n(-c2ccccc2)c2nc3ccccc3nc12,2.3,166.2,1.9,+,24.1*,37.8*,53.9*,Myeloid diff=i;GFP autofluor=0.3
COC(=O)Sc1nnc(-c2ccc(Br)cc2)o1,x,i,x,x,27.0*,22.4*,34.8*,
COc1ccc(S(=O)(=O)N2CCCN(Cc3cccc(F)c3)CC2)cc1,16.9,185.6,4.4,i,2.5,x,x,Myeloid diff=i;GFP autofluor=0.9
COc1ccc(CCNC(=O)c2nnn(-c3ccc4c(c3)OCCO4)c2N)cc1OC,65.9,182.9,-12.9,i,1.5,x,x,NR2E3 ag confirm-2=51.0;VP16 counter=23.9
CC1=NN(Cc2ccccc2)C(=O)C1,-17.1,194.6,-2.6,i,19.6*,-8.2,-10.1,
CCc1oc2ccccc2c1C(=O)c1cc(Br)c(O)c(Br)c1,92.1*,487.8,0.6,i,37.6*,31.5*,45.2*,NR2E3 ag confirm-2=98.2*;VP16 counter=78.9*
COCCn1c(N)c(C(=O)NCC2CCCO2)c2nc3ccccc3nc21 (stereo not given),-6.7,271.5,-1.0,i,35.6*,-2.6,6.4,
CCOC(=O)c1cnc2ccc(C(=O)OC)cc2c1Nc1ccc2c(c1)OCCO2,-12.7,44.0,2.1,x,-1.4,x,x,Myeloid diff=i;GFP autofluor=0.0
O=C(O)c1ccccc1N/N=C/c1cc(Br)cc(Br)c1O,-158.8,190.1,9.3*,i,2.0,x,x,GAA30 FXN cntr=134.8*;FXN GAA850 conf=42.3*
COCc1cccc(-c2csc(C(O)c3cccc(OC)c3)n2)c1 (stereo not given),-13.3,x,0.7,i,x,x,x,

# Source: PubChem (several laboratories)
